ChEMBL document CHEMBL5042551, “Dynamic Combinatorial Optimization of In Vitro and In Vivo Heparin Antidotes” (J Med Chem, 2022)
Active and inactive are the calls of the source. The rule behind the calls is not given here.

Assays:
[1] = biological target: Heparin; test: Binding affinity to heparin (unknown origin) assessed as apparent dissociation constant by SPR assay; parameters: species or system Homo sapiens; conditions: read-out: Kd(app)
Method in brief: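 Heparin-functionalized chip: biotin sensor chip loaded with streptavidin (50 μg/mL), then biotin-heparin (50 μg/mL). Ligands injected at 40 μL/min, 25 °C, in 25 mM Tris pH 7.5; surface regenerated with 10 mM HCl. Three independent runs at three ligand concentrations globally fitted to a 1:1 two-state (conformational change) model to give on/off rates and KDapp.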

[2] = test system: Heparin; test: Inhibition of heparin (unknown origin) assessed as reversal of heparin reduced FXa protease activity by measuring Z-D-LGR-N(Me)ANBA peptide substrate at 1 uM hydrolysis after 30 mins; conditions: Homo sapiens
Method in brief: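 Human antithrombin III (0.02 IU/mL) and factor Xa (0.085 μg/mL) combined with heparin (0.1 IU/mL) and ligand (1 μM), then chromogenic substrate added (485 μM) with 4-nitroaniline as internal standard, shaken at 25 °C. Aliquots acid-quenched and analysed by HPLC at 405 nm; percent hydrolysis taken from normalized cleaved-peptide area, with no-heparin as maximal activity and heparin-only as maximal inhibition.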

[3] = test system: Heparin; test: Reversal of heparin mediated anticoagulant activity in heparinized CD-1 mouse at 2.2 to 4.4 mg/kg, iv after 10 mins by tail transection assay; type: organism-based; conditions: dose 2.2-4.4 mg/kg
Method in brief: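 Eight-week-old male CD-1 mice anaesthetised with xylazine/ketamine, then given iv heparin (100 IU/kg) followed by ligand at 2.2 or 4.4 mg/kg; saline, heparin-only and ligand-only (4.4 mg/kg, n = 3) controls. Tails cut 5 mm from tip 5 min after injection and bled 10 min into 1 mL saline at 37 °C; blood volume from absorbance at 414 nm against a standard curve. ANOVA.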

[4] = test system: A549; test: Cytotoxicity against human A549 cells assessed as reduction in cell viability at 25 to 50 uM incubated for 1 hr by MTT assay; type: functional, cell-based; conditions: dose 25-50 µM
Method in brief: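 A549 cells grown in DMEM with 10% FCS, 2 mM glutamine and antibiotics at 37 °C, 5% CO2; seeded at 7000 cells/well, exposed to compound in medium 24 h later for 1 h, then MTT (0.5 mg/mL) for 2 h, formazan dissolved in DMSO, absorbance read at 570 nm. Viability as percent of untreated cells; three independent experiments.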

[5] = test system: Heparin; test: Reversal of heparin mediated anticoagulant activity in mouse blood after 15 mins; conditions: dose 90-250 µM
Method in brief: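 Freshly drawn, untreated mouse blood split into 300 μL aliquots, given heparin (130 μM, per disaccharide repeat unit) plus ligand at various concentrations; after 15 min, clotting judged by inverting the tubes and photographing.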

[6] = biological target: Heparin; test: Binding affinity to heparin (unknown origin) assessed as apparent dissociation constant by ITC assay; parameters: species or system Homo sapiens; conditions: read-out: Kd(app)
[7] = biological target: Heparin; test: Binding affinity to heparin (unknown origin) assessed as apparent dissociation constant by fluorescence emission titration method; parameters: species or system Homo sapiens; conditions: read-out: Kd(app)
Method in brief: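 Binder at 10 μM in 1 mM Bis-Tris pH 7.5, excited at 280 nm; heparin stock (18 IU/mL) added in small portions with emission spectrum recorded after each addition. Full spectra globally fitted by nonlinear regression to a binding model of 1:1, 1:2 and 2:1 ligand–heparin disaccharide complexes to estimate equilibrium constants and apparent KD.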

Row | SMILES | Kd [1] | inhibition [2] | other results
1 | COc1ccccc1CNCCCNCCCCNCCCNCc1ccccc1OC | 33700 nM | – | –
2 | Oc1ccc2ccccc2c1CNCCCNCCCCNCCCNCc1c(O)ccc2ccccc12 | 797 nM | Active | Activity [3]: Active; Activity [4]: inactive; Activity [5]: Dose-Dependent Effect
3 | Oc1ccccc1CNCCCNCCCCNCCCNCc1ccc2ccccc2c1O | 1860 nM | Active | –
4 | Oc1c(CNCCCNCCCCNCCCNCc2ccc3ccccc3c2O)ccc2ccccc12 | – | Active | –
5 | N=C(N)NCCC[C@H](N)C(=O)NCCCN1CCN(CCCNC(=O)[C@@H](N)CCCNC(=N)N)CC1 [CIRAPARANTAG] | 1530 nM | Active | –
6 | Oc1ccccc1CNCCCNCCCCNCCCNCc1c(O)ccc2ccccc12 | 2620 nM | – | –
7 | Oc1ccccc1CNCCCNCCCCNCCCNCc1ccccc1O | 21500 nM | – | Kd [6]: 22500 nM
8 | Oc1ccccc1CNCCCNCCCCNCCCNCc1ccc2c(c1)Cc1ccccc1-2 | 567 nM | Active | Kd [7]: 500 nM; Activity [3]: Active; Activity [4]: inactive; Activity [5]: Dose-Dependent Effect
9 | Oc1ccccc1CNCCCNCCCCNCCCNCc1cccc2ccccc12 | 1890 nM | – | Kd [6]: 1300 nM
